Our source for the LC50, zone of inhibition and FR50 values is ChEMBL document CHEMBL1141357, “Bioactive polychlorinated bibenzyls from the liverwort Riccardia polyclada” (J Nat Prod, 2007).

The subject of one series is Artemia salina. The series can be described thus: Toxicity against brine shrimp by lethality test. The class given is organism-based. The note with it: in vivo.
The test system of series [1] is Cladosporium herbarum. The series can be described thus: Growth inhibition of Cladosporium herbarum at 0.05 mg after 72 hrs. Format: functional. The note with it: read-out: IZ. Summed up: (§1)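 TLC bioautography with a given dose applied per spot. Plates were sprayed with Cladosporium herbarum spores (5 × 10^5 cfu) in 4% malt extract medium. Growth-inhibition zones were read after 72 h at 27 °C.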

In series [2] the test system is Cladosporium herbarum. The series can be described thus: Growth inhibition of Cladosporium herbarum at 0.07 mg after 72 hrs. The note with it: read-out: IZ. Format: functional. In a few lines:
as §1

Another series has as its system Spodoptera littoralis. The series can be described thus: Antifeedant activity against Spodoptera littoralis larvae at 10 ug/disk by disk-choice assay. The class given is functional. Summed up: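 Disk-choice feeding test with fifth-instar Spodoptera littoralis larvae at 10 µg/disk. Read-out is FR50: treated area eaten divided by 50% of the untreated area, scored when half of the untreated area had been eaten.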

For series [3], the system named is Cladosporium herbarum. Briefly: Growth inhibition of Cladosporium herbarum at 0.25 mg after 72 hrs. Format: functional. The note with it: read-out: IZ. In a few lines:
as §1

As for `COc1ccc(CCc2c(Cl)ccc(O)c2Cl)cc1`, the LC50 (in general, the concentration that kills 50% of the test population) with Artemia salina amounted to 0.44 ppm. Moreover, in the series with Cladosporium herbarum [1], the zone of inhibition at 50 µg/disc came out at 22 mm.

`COc1ccc(CCc2c(Cl)ccc(O)c2Cl)cc1Cl`: the LC50 in the series with Artemia salina was found to be 0.42 ppm. Also, in the series with Cladosporium herbarum [2], the zone of inhibition at 70 µg/disc came out at 12 mm. The molecule also yielded an FR50 in the series with Spodoptera littoralis of 0.63.

Turning to `CC(=O)N1CCN(c2ccc(OC[C@H]3CO[C@](Cn4ccnc4)(c4ccc(Cl)cc4Cl)O3)cc2)CC1` [KETOCONAZOLE], the LC50 in the series on Artemia salina is reported as 14.9 ppm. The zone of inhibition at 250 µg/disc with Cladosporium herbarum [3] worked out at 15 mm.

`COc1ccc(CCc2c(Cl)cc(Cl)c(O)c2Cl)cc1Cl`: the LC50 in the series on Artemia salina was 1.71 ppm. In addition, in the series with Cladosporium herbarum [1], the zone of inhibition at 50 µg/disc worked out at 0 mm.

On to `Oc1ccc(CCc2c(Cl)cc(Cl)c(O)c2Cl)cc1Cl`, for which the LC50 in the series on Artemia salina turned out to be 2.39 ppm. Further, in the series with Cladosporium herbarum [2], the zone of inhibition at 70 µg/disc stood at 20 mm. This molecule also gave an FR50 with Spodoptera littoralis of 0.43.
